The source made the active and inactive calls. No cut-off for these calls is given here.
Assays:
[1] = target: T1, Nuclear factor erythroid 2-related factor 2 (Homo sapiens) (UniProt Q16236); assay: Activation of Nrf2 in human LO2 cells assessed as increase in NQO1 mRNA expression level by qRT-PCR analysis; type: cell-based
T1 sequence (whole entry): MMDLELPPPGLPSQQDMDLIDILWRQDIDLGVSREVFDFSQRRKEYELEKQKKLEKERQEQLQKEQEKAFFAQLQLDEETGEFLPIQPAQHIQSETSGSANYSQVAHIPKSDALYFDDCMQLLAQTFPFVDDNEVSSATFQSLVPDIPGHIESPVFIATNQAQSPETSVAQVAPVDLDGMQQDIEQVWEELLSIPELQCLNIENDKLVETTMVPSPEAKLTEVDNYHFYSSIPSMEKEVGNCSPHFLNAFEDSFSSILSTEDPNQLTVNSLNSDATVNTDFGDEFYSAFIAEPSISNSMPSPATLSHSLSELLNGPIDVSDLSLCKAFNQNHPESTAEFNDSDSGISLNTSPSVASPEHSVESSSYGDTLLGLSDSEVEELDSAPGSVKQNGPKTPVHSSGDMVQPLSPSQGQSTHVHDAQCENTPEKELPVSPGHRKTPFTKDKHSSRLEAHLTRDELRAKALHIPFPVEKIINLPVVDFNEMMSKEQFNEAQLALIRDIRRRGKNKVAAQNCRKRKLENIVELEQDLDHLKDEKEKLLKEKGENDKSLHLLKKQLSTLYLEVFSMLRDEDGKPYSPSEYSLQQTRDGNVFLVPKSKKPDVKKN
Summary of the method: (§1)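 LO2 cells in DMEM with 10% FBS were exposed to 0, 2.5, 5, 10, 20 or 40 μM compound for 12 h. Transcripts measured by qRT-PCR: 40 cycles of 95 °C for 5 s and 60 °C for 30 s. Normalized to GAPDH and expressed as fold over the untreated control. Mean ± SD, n = 3.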

[2] = target: T1, Nuclear factor erythroid 2-related factor 2 (Homo sapiens); assay: Activation of Nrf2 in human LO2 cells assessed as increase in Nrf2 mRNA expression level by qRT-PCR analysis; type: cell-based; summary of the method: as §1
[3] = target: T1, Nuclear factor erythroid 2-related factor 2 (Homo sapiens); assay: Activation of Nrf2 in human LO2 cells cotreated with Nrf2 siRNA assessed as increase in NQO1 mRNA expression level at 20 uM by qRT-PCR analysis; type: cell-based
Summary of the method: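 LO2 cells plated at 7 × 10^5 per 60 mm dish and transfected with 50 nM Nrf2 siRNA (scrambled siRNA as control). After 24 h, fresh medium was added and cells grown a further 48 h. Then 20 μM compound for 12 h. Nrf2, NQO1, GCLM and HO-1 mRNA measured by qRT-PCR, normalized to GAPDH, as fold over control.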

L02 [4] = assay: Cytotoxicity against human LO2 cells up to 160 uM after 24 hrs by MTT assay; type: cell-based; details: l02, 24 h
Summary of the method: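 LO2 cells plated for 12 h, then treated for 24 h with 0, 0.2, 2, 20, 40, 80 or 160 μM compound diluted in medium from a DMSO stock. MTT (5 mg/mL stock) added for 4 h, formazan dissolved in DMSO, A570 read. Viability computed from OD relative to DMSO control and blank. Mean ± SD of three experiments.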

[5] = target: T1, Nuclear factor erythroid 2-related factor 2 (Homo sapiens); assay: Activation of Nrf2 in human HepG2-ARE-C8 cells assessed as induction of ARE-mediated luciferase activity at 40 uM after 24 hrs by luciferase reporter gene assay relative to control; type: cell-based
Summary of the method: (§2)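 HepG2-ARE-C8 cells stably carrying ARE-luciferase, grown in DMEM with 10% FBS at 37 °C and 5% CO2. Seeded at 5 × 10^4 cells/well, left overnight, then given compound diluted from a 10 mM DMSO stock for 24 h. Cells lysed and luciferase read as RLU. Inductivity = (RLUtest − RLUblank)/(RLUcontrol − RLUblank), with DMSO as control. Mean ± SEM of three experiments.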

Mus musculus [6] = assay: Hepatoprotective activity against APAP-induced liver injury in C57BL/6 mouse assessed as reduction in serum AST levels administered ip for 7 consecutive days followed by APAP challenge 1 hr post last compound dose and measured after 24 hrs; type: functional, organism-based
Summary of the method: (§3)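 Female C57BL/6 mice (20–25 g, n = 10/group) received 10, 50 or 100 mg/kg/day ip in saline for 7 days. One hour after the last dose they received APAP 300 mg/kg in saline. Killed 24 h later. Serum ALT/AST by kit. Liver homogenates (pH 7.0 phosphate) used for GSH (A420, μmol/g protein), GST (A412, U/mg protein) and SOD. Liver also analyzed by western blot (β-actin normalized), qRT-PCR (GAPDH normalized) and H&E.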

Mus musculus [7] = assay: Hepatoprotective activity against APAP-induced liver injury in C57BL/6 mouse assessed as decrease in APAP-induced cell necrosis administered ip for 7 consecutive days followed by APAP challenge 1 hr post last compound dose and measured after 24 hrs by hematoxylin/eosin staining based assay; type: functional, organism-based; summary of the method: as §3
[8] = target: T1, Nuclear factor erythroid 2-related factor 2 (Homo sapiens); assay: Induction of Nrf2 nuclear translocation in human LO2 cells assessed as Nrf2 binding to antioxidant response element after 12 hrs by DAPI staining based immunofluorescence assay; type: cell-based
Summary of the method: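 LO2 cells grown on coverslips for 24 h, then treated 12 h with compound (5 or 20 μM); 80 μM tBHQ served as reference. Cells fixed, probed with anti-Nrf2 and a DyLight 488 anti-rabbit secondary, nuclei stained with DAPI. Imaged by confocal microscopy.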

[9] = target: T1, Nuclear factor erythroid 2-related factor 2 (Homo sapiens); assay: Activation of Nrf2 in human HepG2-ARE-C8 cells assessed as induction of ARE-mediated luciferase activity at 80 uM after 24 hrs by luciferase reporter gene assay relative to control; type: cell-based; summary of the method: as §2
[10] = target: T1, Nuclear factor erythroid 2-related factor 2 (Homo sapiens); assay: Activation of Nrf2 in human HepG2-ARE-C8 cells assessed as induction of ARE-mediated luciferase activity at 20 uM after 24 hrs by luciferase reporter gene assay relative to control; type: cell-based; summary of the method: as §2
Mus musculus [11] = assay: In vivo activation of Nrf2 in APAP-induced liver injury in C57BL/6 mouse assessed as increase in NQO1 mRNA expression level administered ip for 7 consecutive days followed by APAP challenge 1 hr post last compound dose and measured after 24 hrs by qRT-PCR analysis; type: functional, organism-based; summary of the method: as §3
L02 [12] = assay: Hepatoprotective activity against APAP-induced cell injury in human LO2 cells assessed as increase in cell viability pretreated for 24 hrs followed by APAP treatment measured after 24 hrs by MTT assay; type: functional, cell-based
Summary of the method: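 LO2 cells plated for 12 h and pretreated for 24 h with 5, 10 or 20 μM compound. One arm was first transfected with 50 nM Nrf2 siRNA before receiving 20 μM compound. Medium then replaced with medium containing 8 mM APAP for 24 h. Viability by MTT at A570. Mean ± SD of three experiments.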

Mus musculus [13] = assay: In vivo activation of Nrf2 in APAP-induced liver injury in C57BL/6 mouse assessed as increase in NQO1 protein expression level at 10 to 100 mg/kg, ip administered for 7 consecutive days followed by APAP challenge 1 hr post last compound dose and measured after 24 hrs by Western blot analysis; type: functional, organism-based; summary of the method: as §3
[14] = target: T1, Nuclear factor erythroid 2-related factor 2 (Homo sapiens); assay: Activation of Nrf2 in human HepG2-ARE-C8 cells assessed as induction of ARE-mediated luciferase activity at 1 uM after 24 hrs by luciferase reporter gene assay relative to control; type: cell-based; summary of the method: as §2

`Cc1ccc(-c2noc(-c3ccc(F)c(F)c3)n2)cn1` was tested, and the Activity [1] was “Dose-dependent effect”, the Activity [2] was “Dose-dependent effect” and the Activity [3] was “Active”. For the same molecule, the Activity (L02 [4]) was “<= 7%”, the Activity [5] was 48.7 and the Activity (Mus musculus [6]) was “Dose-dependent effect”. The Activity (Mus musculus [7]) was “Dose-dependent effect”, the Activity [8] was “Dose-dependent effect” and the Activity [9] was 59.5. For the same molecule, the Activity [10] was 24.7, the Activity (Mus musculus [11]) was “Dose-dependent effect” and the Activity (L02 [12]) was “Dose-dependent effect”. For the same molecule, the Activity (Mus musculus [13]) was “Active” and the Activity [14] was 16.1.

— ChEMBL document CHEMBL4265908, “Structure-activity and structure-property relationships of novel Nrf2 activators with a 1,2,4-oxadiazole core and their therapeutic effects on acetaminophen (APAP)-induced acute liver injury” (Eur J Med Chem, 2018)
